The values below come from ChEMBL document CHEMBL1157034, “Synthesis of 1-benzyl-3-(5-hydroxymethyl-2-furyl)selenolo[3,2-c]pyrazole derivatives as new anticancer agents” (Eur J Med Chem, 2010).

Structures are written as SMILES.

For one assay, the system named is NCI-H226. The assay is described as follows: Antitumor activity against human NCI-H226 cells after 48 hrs by MTT assay. The assay is classed as functional, cell-based. To be noted: NCI-H226, 48 h. The gist of the method:
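Cells grown at 37 °C in humidified 5% CO2, seeded at 1×10^4 cells/well, and allowed to attach for 24 h. They were then exposed to a range of concentrations for 48 h, washed with PBS, and given 1 mg/ml MTT for 2 h. Formazan was dissolved in DMSO and read at 570 nm.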
(In general: Formazan colour is commonly taken as a measure of viable cells.)

Another assay has as its system ACHN. The assay is described as follows: Antitumor activity against human ACHN cells after 48 hrs by MTT assay. The class given is functional, cell-based.

In the case of `OCc1ccc(-c2nn(Cc3ccccc3)c3ccccc23)o1`, the results for the half-maximal inhibitory concentration (IC50) in the assay with NCI-H226 and in the assay with ACHN were 25 µM and 0.3 µM, respectively.
